Source: ChEMBL document CHEMBL5543124, “Lead Compound Development of SRC-3 Inhibitors with Improved Pharmacokinetic Properties and Anticancer Efficacy” (J Med Chem, 2024)
The source made the active and inactive calls. The calls are words filed in the database; no cut-off is given here.

Legend:
[1] = Cmax in CD-1 mouse at 1 mg/kg,iv administration measured upto 48 hrs by LC-MS/MS analysis; assay type: ADME, organism-based; conditions: in vivo
In short: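 Single intravenous bolus in ICR male mice (n = 3, 6 weeks); dosing solution 0.5 mg/mL in 20% DMSO, 16% PEG, 4% dextrose in PBS. Tail-vein blood (10 μL) taken at 2, 5, 15, 30 min and 1, 2, 4, 8, 24, 48 h. Plasma quantified by LC-MS/MS against a 0.5–1000 ng/mL calibration; parameters from non-compartmental analysis.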

[2] = Drug concentration in CD-1 mouse plasma at 37.7 micromol/kg,ip administration measured after 22 hrs by LC-MS/MS analysis; assay type: ADME, cell-free; conditions: dose 37.7 µmol/kg
In short: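 Female CD-1 mice (n = 3) dosed ip at 37.7 μmol/kg. Blood (20 μL) taken at 0.25, 5 and 22 h, processed to plasma, and drug quantified by LC-MS/MS.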

[3] = biological target: T1, Voltage-gated inwardly rectifying potassium channel KCNH2 (Homo sapiens, UniProt Q12809); assay: Inhibition of hERG transfected in HEK293 cells at 10 uM by patch clamp assay; assay type: toxicity, cell-based; conditions: hek293, 10 µM
T1 sequence (Q12809 whole entry): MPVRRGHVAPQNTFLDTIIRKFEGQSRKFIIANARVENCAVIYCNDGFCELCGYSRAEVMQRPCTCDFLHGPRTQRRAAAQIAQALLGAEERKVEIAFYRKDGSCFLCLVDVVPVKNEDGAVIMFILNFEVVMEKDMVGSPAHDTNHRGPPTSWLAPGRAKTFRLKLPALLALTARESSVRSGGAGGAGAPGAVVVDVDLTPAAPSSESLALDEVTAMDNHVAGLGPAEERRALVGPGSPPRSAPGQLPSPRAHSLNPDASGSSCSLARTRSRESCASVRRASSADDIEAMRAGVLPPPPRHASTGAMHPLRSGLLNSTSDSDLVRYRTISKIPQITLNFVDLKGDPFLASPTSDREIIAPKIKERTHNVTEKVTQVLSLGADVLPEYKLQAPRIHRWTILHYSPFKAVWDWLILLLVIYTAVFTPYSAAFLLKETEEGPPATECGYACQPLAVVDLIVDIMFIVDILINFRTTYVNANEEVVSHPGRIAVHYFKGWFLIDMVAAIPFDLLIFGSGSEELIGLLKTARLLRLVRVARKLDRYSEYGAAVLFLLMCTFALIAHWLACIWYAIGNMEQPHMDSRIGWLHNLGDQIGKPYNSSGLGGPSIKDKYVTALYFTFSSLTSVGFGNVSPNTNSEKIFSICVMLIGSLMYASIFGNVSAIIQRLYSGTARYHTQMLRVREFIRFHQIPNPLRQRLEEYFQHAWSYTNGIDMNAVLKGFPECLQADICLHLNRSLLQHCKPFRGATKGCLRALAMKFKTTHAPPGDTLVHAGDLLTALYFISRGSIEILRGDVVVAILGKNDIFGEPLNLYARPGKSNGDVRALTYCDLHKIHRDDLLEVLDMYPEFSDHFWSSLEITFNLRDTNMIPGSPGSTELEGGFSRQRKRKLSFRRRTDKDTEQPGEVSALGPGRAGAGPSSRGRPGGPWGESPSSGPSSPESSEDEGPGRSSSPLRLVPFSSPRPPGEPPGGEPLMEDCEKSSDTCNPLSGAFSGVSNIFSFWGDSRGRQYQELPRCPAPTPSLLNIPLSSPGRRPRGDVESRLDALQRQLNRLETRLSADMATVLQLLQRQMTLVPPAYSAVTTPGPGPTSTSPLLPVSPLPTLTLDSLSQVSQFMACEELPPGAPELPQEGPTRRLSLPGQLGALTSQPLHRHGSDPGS

[4] = biological target: 5-hydroxytryptamine receptor 2B (Homo sapiens, UniProt P41595); assay: Antagonist activity at HTR2B (unknown origin) by calcium flux assay; assay type: toxicity
Chain of 5-hydroxytryptamine receptor 2B (P41595 whole entry): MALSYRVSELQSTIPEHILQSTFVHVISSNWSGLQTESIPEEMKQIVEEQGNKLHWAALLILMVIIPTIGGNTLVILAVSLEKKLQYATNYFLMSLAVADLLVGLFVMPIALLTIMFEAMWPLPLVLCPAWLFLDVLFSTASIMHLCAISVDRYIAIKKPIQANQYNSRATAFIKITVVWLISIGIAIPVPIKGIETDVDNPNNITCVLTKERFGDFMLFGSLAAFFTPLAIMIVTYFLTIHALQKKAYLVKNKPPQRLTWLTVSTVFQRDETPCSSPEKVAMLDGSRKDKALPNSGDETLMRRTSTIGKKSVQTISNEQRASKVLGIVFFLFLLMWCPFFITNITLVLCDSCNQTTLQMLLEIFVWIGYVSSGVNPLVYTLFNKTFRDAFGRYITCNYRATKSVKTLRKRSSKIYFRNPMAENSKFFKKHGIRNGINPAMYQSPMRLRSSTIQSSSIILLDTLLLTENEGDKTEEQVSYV
In short: (§1)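 Tested in a commercial off-target safety screening panel of 78 targets. Values reported as RC50, taken as IC50 except for agonist mode, where RC50 is EC50.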

MDA-MB-468 [5] = assay: Cytotoxicity against human MDA-MB-468 cells assessed as chromatin accessibility alteration observed after 4 hrs by ATAC-seq analysis; assay type: functional, cell-based
In short: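 MDA-MB-468 cells treated for 4 h (ATAC-seq) or 12 h (RNA-seq) before chromatin accessibility or transcript profiling.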

[6] = Half life in CD-1 mouse at 10 mg/kg,po administration measured upto 48 hrs by LC-MS/MS analysis; assay type: ADME, organism-based; conditions: in vivo
In short: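 Oral gavage in ICR male mice (n = 3); dosing solution 1 mg/mL in 20% DMSO, 16% PEG, 4% dextrose in PBS. Tail-vein blood (10 μL) taken at 15, 30 min and 1, 2, 4, 8, 24, 48 h. Plasma quantified by LC-MS/MS against a 0.5–1000 ng/mL calibration; parameters from a non-compartmental extravascular model.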

MDA-PCa-118b [7] = assay: Antitumor activity against patient derived MDA-PCa-118b cells xenografted in SCID mouse assessed as reduction in tumor burden in femur at 10 mg/kg,ip administration measured after 4 weeks by CT imaging analysis; assay type: functional, organism-based; conditions: Homo sapiens
In short: (§2)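 AR-PDX 118b cells (1×10^5) injected via intra-femoral artery in male SCID mice (8–9 weeks). After 2 weeks, 10 mg/kg/day ip or vehicle for 4 weeks (n = 9/group). X-ray imaging every two weeks. At the end, femurs CT-scanned (5 per group) with 3D-reconstruction tumor size, and H&E histology used for tumor/femur area ratio.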

[8] = Antitumor activity against patient derived MDA-PCa-118b cells xenografted in SCID mouse assessed as reduction in femur volume at 10 mg/kg,ip administration measured after 4 weeks by CT imaging analysis; assay type: functional, Homo sapiens; design: scale not given: the % may be the effect or the level left; in short: as §2
MDA-PCa-118b [9] = assay: Antitumor activity against patient derived MDA-PCa-118b cells xenografted in SCID mouse assessed as reduction in bone metastasis at 10 mg/kg,ip administration measured after 4 weeks by X-ray imaging analysis; assay type: functional, organism-based; conditions: Homo sapiens; in short: as §2
Prostate cancer organoid = assay: Antitumor activity against patient derived Prostate cancer PDX organoid assessed as reduction in organoid formation measured after 2 weeks; assay type: functional, tissue-based; conditions: Homo sapiens
In short: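 Single cells from prostate cancer PDX tumors (collagenase I/III digest); 20000 cells embedded in collagen gel and cultured overnight, then treated or vehicle for 14 days with at least 5 wells per dose. Organoids imaged and counted on day 14; groups compared by Student t test.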

MDA-MB-468 [10] = assay: Cytotoxicity against human MDA-MB-468 cells assessed as inhibition of cell growth incubated for 72 hrs by MTT assay; assay type: functional, cell-based; conditions: MDA-MB-468, 72 h
In short: (§3)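 Cells seeded and grown to 70–80% confluence, then exposed for 72 h to a titration series (0.2–1000 nM). Viability read by MTT relative to untreated cells, with 6 replicates per concentration. IC50 fitted with a Hill-slope model.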

[11] = Half life in human liver microsomes at 1 uM incubated for 30 mins in presence of NADPH by LC-MS/MS analysis; assay type: ADME, Microsome; conditions: 0.5 h
In short: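 Human liver microsomes (1 mg/mL final) in 100 mM phosphate buffer with or without NADPH; compound at 1 μM final, 37 °C. Samples taken at 0, 5, 10, 20, 30 min (0 and 30 min without NADPH), quenched with cold acetonitrile containing internal standards, analysed by LC-MS/MS; verapamil as control.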

[12] = Oral bioavailability in CD-1 mouse at 10 mg/kg administration measured upto 48 hrs by LC-MS/MS analysis; assay type: ADME, organism-based; conditions: in vivo
[13] = biological target: Prostaglandin G/H synthase 1 (Homo sapiens, UniProt P23219); assay: Inhibition of COX1 (unknown origin); assay type: toxicity; in short: as §1
Chain of Prostaglandin G/H synthase 1 (P23219 whole entry): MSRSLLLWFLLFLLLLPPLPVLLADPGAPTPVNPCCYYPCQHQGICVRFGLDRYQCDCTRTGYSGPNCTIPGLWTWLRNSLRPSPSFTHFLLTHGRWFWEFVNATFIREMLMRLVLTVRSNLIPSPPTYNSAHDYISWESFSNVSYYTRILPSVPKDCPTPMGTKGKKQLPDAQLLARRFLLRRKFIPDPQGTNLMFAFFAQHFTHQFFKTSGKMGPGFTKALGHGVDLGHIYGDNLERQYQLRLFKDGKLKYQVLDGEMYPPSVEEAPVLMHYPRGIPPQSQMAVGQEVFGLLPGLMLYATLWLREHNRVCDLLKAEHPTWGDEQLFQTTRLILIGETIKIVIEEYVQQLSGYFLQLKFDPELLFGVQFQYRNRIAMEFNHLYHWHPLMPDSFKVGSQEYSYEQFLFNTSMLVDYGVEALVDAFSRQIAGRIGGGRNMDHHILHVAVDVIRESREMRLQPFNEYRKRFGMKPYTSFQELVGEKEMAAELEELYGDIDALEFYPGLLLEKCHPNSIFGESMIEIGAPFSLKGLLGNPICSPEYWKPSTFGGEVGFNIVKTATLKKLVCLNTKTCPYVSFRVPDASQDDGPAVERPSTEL

[14] = Stability in CD-1 mouse plasma at 37.7 micromol/kg,ip administration measured after 22 hrs by LC-MS/MS analysis; assay type: ADME, cell-free; conditions: at 37.7 µmol/kg
In short: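 Female CD-1 mice (n=3) dosed i.p. at 37.7 μmol/kg (equimolar across compounds). Blood (20 μL) drawn at 0.25, 5 and 22 h and processed to plasma. Drug levels quantified by LC-MS/MS.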

[15] = biological target: T1, Voltage-gated inwardly rectifying potassium channel KCNH2; assay: Inhibition of hERG transfected in HEK293 cells by patch clamp assay; assay type: toxicity, cell-based
BT-474 = assay: Cytotoxicity against human BT-474 cells assessed as inhibition of cell growth incubated for 72 hrs by MTT assay; assay type: functional, cell-based; conditions: BT-474, 72 h; in short: as §3
[16] = Toxicity in SCID mouse orthotopically xenografted with human Panc-1-Luc cells assessed as change in body weight at 10 mg/kg,ip administration once daily for 8 weeks; assay type: organism-based; conditions: in vivo, 1344 h
In short: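 Male SCID mice (8 weeks) received orthotopic pancreatic implants of Panc-1-Luc cells (0.5×10^6 per mouse). Mice randomized by luciferase imaging (n=5 per group). From day 8, dosed 10 mg/kg i.p. or solvent vehicle once daily. Body weight recorded weekly; mice euthanized at day 63.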

Endothelin-1 receptor = biological target: T2, Endothelin-1 receptor (Homo sapiens, UniProt P25101); assay: Agonist activity at EDNRA (unknown origin) by calcium flux assay; assay type: toxicity; in short: as §1
T2 sequence (P25101 whole entry): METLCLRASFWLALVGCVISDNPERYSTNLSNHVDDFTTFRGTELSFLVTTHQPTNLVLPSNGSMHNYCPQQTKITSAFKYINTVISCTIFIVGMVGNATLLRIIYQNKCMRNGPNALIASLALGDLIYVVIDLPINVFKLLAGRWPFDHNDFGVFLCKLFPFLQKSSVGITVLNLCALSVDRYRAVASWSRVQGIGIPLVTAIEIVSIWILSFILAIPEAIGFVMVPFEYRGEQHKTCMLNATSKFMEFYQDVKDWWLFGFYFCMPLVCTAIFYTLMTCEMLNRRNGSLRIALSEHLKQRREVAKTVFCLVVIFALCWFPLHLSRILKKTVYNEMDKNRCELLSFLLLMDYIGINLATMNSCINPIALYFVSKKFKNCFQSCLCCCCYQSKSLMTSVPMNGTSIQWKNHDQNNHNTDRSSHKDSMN

Cmax [1]: 1066 ng/mL
concentration at 22 h [2]: 47 nM
t1/2 [6]: 14.3 h
t1/2 [11]: 8.49 min
F [12]: 24.6%
Stability [14]: Stable
Compound: C/C(=N\N=c1/[nH]c2cc(F)c(F)cc2n1C)c1ccc(F)cn1
inhibition (INH) [3]: Active
IC50 [4]: 4100 nM
Activity (MDA-MB-468 [5]): Active
Activity (MDA-PCa-118b [7]): Active
Activity [8]: >55%
Activity (MDA-PCa-118b [9]): Active
Activity (Prostate cancer organoid): Active
IC50 (MDA-MB-468 [10]): 15 nM
IC50 [13]: 3100 nM
IC50 [15]: 1130 nM
IC50 (BT-474): 0.8 nM
Activity [16]: Non-Toxic
EC50 (Endothelin-1 receptor): 6400 nM
